Source: ChEMBL document CHEMBL3627695, “1-Benzyl-2-methyl-3-indolylmethylene barbituric acid derivatives: Anti-cancer agents that target nucleophosmin 1 (NPM1)” (Bioorg Med Chem, 2015)
Active and inactive are the calls of the source. No cut-off for these calls is given here.

Tests used:
OCI-AML-3 = test: (§1) Anticancer activity against human OCI-AML3 cells expressing mutant NPM1 assessed as apoptosis for 48 hrs by annexin-V and TO-PRO3 staining based flow cytometry; assay type: functional, cell-based
Method in brief: (§2)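 OCI-AML3 cells (NPM1c+) in logarithmic growth, passaged 2–3 times weekly. Cells were exposed to the indicated compound concentrations for 48 hr, then stained with annexin V and TO-PRO 3. Percent apoptotic cells was read by flow cytometry. AP50 is the concentration at which 50% of cells undergo apoptosis.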

SK-OV-3 = test: Anticancer activity against human SKOV3 cells after 48 hrs by sulforhodamine B assay; assay type: functional; conditions: SK-OV-3, 48 h
Method in brief: (§3)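 NCI-60 human tumour cell line panel. Compounds dissolved in DMSO/H2O and tested at five 10-fold dilutions (10⁻⁴ M to 10⁻⁸ M) for 48 hr. GI50 is the molar concentration giving 50% reduction in net cell growth relative to cell numbers on day 0.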

IGROV-1 = test: Anticancer activity against human IGROV1 cells after 48 hrs by sulforhodamine B assay; assay type: functional; conditions: IGROV-1, 48 h; method in brief: as §3
A498 = test: Anticancer activity against human A498 cells after 48 hrs by sulforhodamine B assay; assay type: functional; conditions: A498, 48 h; method in brief: as §3
[1] = Anticancer activity against human NCI-ADR-RES cells after 48 hrs by sulforhodamine B assay; assay type: functional; method in brief: as §3
[2] = Anticancer activity against human HOP92 cells after 48 hrs by sulforhodamine B assay; assay type: functional; conditions: HOP-92, 48 h; method in brief: as §3
CAKI-1 = test: Anticancer activity against human Caki1 cells after 48 hrs by sulforhodamine B assay; assay type: functional; conditions: CAKI-1, 48 h; method in brief: as §3
ACHN = test: Anticancer activity against human ACHN cells after 48 hrs by sulforhodamine B assay; assay type: functional; method in brief: as §3
M14 = test: Anticancer activity against human M14 cells after 48 hrs by sulforhodamine B assay; assay type: functional; conditions: M14, 48 h; method in brief: as §3
[3] = Anticancer activity against human MOLT4 cells after 48 hrs by sulforhodamine B assay; assay type: functional; conditions: MOLT-4, 48 h; method in brief: as §3
TK-10 = test: Anticancer activity against human TK10 cells after 48 hrs by sulforhodamine B assay; assay type: functional; conditions: TK-10, 48 h
Method in brief: (§4)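 NCI-60 panel protocol. Compounds were dissolved in DMSO/H2O and tested at five 10-fold concentrations (10⁻⁴ to 10⁻⁸ M) with 48 hr incubation. GI50 is the molar concentration giving a 50% reduction in net cell growth relative to cell numbers on day 0.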

T47D = test: Anticancer activity against human T47D cells after 48 hrs by sulforhodamine B assay; assay type: functional; method in brief: as §4
[4] = Anticancer activity against human RPMI8226 cells after 48 hrs by sulforhodamine B assay; assay type: functional; conditions: RPMI-8226, 48 h; method in brief: as §3
SK-MEL-5 = test: Anticancer activity against human SK-MEL-5 cells after 48 hrs by sulforhodamine B assay; assay type: functional; conditions: SK-MEL-5, 48 h; method in brief: as §3
SN12C = test: Anticancer activity against human SN12C cells after 48 hrs by sulforhodamine B assay; assay type: functional; method in brief: as §3
[5] = Anticancer activity against human Hs 578T cells after 48 hrs by sulforhodamine B assay; assay type: functional; method in brief: as §3
OVCAR-4 = test: Anticancer activity against human OVCAR4 cells after 48 hrs by sulforhodamine B assay; assay type: functional; conditions: OVCAR-4, 48 h; method in brief: as §3
U-251 = test: Anticancer activity against human U251 cells after 48 hrs by sulforhodamine B assay; assay type: functional; conditions: U-251, 48 h; method in brief: as §4
SNB-19 = test: Anticancer activity against human SNB19 cells after 48 hrs by sulforhodamine B assay; assay type: functional; conditions: SNB-19, 48 h; method in brief: as §3
MCF7 = test: Anticancer activity against human MCF7 cells after 48 hrs by sulforhodamine B assay; assay type: functional; conditions: MCF7, 48 h; method in brief: as §3
SNB-75 = test: Anticancer activity against human SNB75 cells after 48 hrs by sulforhodamine B assay; assay type: functional; conditions: SNB-75, 48 h; method in brief: as §3
MDA-MB-468 = test: Anticancer activity against human MDA-MB-468 cells after 48 hrs by sulforhodamine B assay; assay type: functional; conditions: MDA-MB-468, 48 h; method in brief: as §3
NCI-H226 = test: Anticancer activity against human NCI-H226 cells after 48 hrs by sulforhodamine B assay; assay type: functional; conditions: NCI-H226, 48 h; method in brief: as §3
SF-268 = test: Anticancer activity against human SF268 cells after 48 hrs by sulforhodamine B assay; assay type: functional; conditions: SF-268, 48 h; method in brief: as §3
[6] = Anticancer activity against human LOXIMVI cells after 48 hrs by sulforhodamine B assay; assay type: functional; conditions: LOX IMVI; method in brief: as §3
NCI-H322M = test: Anticancer activity against human NCI-H322M cells after 48 hrs by sulforhodamine B assay; assay type: functional; method in brief: as §3
NCI-H522 = test: Anticancer activity against human NCI-H522 cells after 48 hrs by sulforhodamine B assay; assay type: functional; conditions: NCI-H522, 48 h; method in brief: as §3
DU-145 = test: Anticancer activity against human DU145 cells after 48 hrs by sulforhodamine B assay; assay type: functional; conditions: DU-145, 48 h; method in brief: as §3
CCRF-CEM = test: Anticancer activity against human CCRF-CEM cells after 48 hrs by sulforhodamine B assay; assay type: functional; method in brief: as §3
SK-MEL-2 = test: Anticancer activity against human SK-MEL-2 cells after 48 hrs by sulforhodamine B assay; assay type: functional; conditions: SK-MEL-2, 48 h; method in brief: as §3
SK-MEL-28 = test: Anticancer activity against human SK-MEL-28 cells after 48 hrs by sulforhodamine B assay; assay type: functional; conditions: SK-MEL-28, 48 h; method in brief: as §3
A549 = test: Anticancer activity against human A549/ATCC cells after 48 hrs by sulforhodamine B assay; assay type: functional; conditions: A549, 48 h; method in brief: as §3
K562 = test: Anticancer activity against human K562 cells after 48 hrs by sulforhodamine B assay; assay type: functional; conditions: K562, 48 h; method in brief: as §3
UACC-257 = test: Anticancer activity against human UACC257 cells after 48 hrs by sulforhodamine B assay; assay type: functional; conditions: UACC-257, 48 h; method in brief: as §4
[7] = Anticancer activity against human SF539 cells after 48 hrs by sulforhodamine B assay; assay type: functional; conditions: SF-539, 48 h; method in brief: as §3
786-0 = test: Anticancer activity against human 786-0 cells after 48 hrs by sulforhodamine B assay; assay type: functional; conditions: 786-0, 48 h; method in brief: as §3
[8] = as §1; assay type: functional, cell-based; conditions: OCI-AML-3, 48 h; method in brief: as §2
KM12 = test: Anticancer activity against human KM12 cells after 48 hrs by sulforhodamine B assay; assay type: functional; conditions: KM12, 48 h; method in brief: as §3
BT-549 = test: Anticancer activity against human BT549 cells after 48 hrs by sulforhodamine B assay; assay type: functional; conditions: BT-549, 48 h; method in brief: as §3
HCT-15 = test: Anticancer activity against human HCT15 cells after 48 hrs by sulforhodamine B assay; assay type: functional; conditions: HCT-15, 48 h; method in brief: as §3
HL-60(TB) = test: Anticancer activity against human HL-60(TB) cells after 48 hrs by sulforhodamine B assay; assay type: functional; conditions: HL-60, 48 h; method in brief: as §3
OVCAR-8 = test: Anticancer activity against human OVCAR8 cells after 48 hrs by sulforhodamine B assay; assay type: functional; conditions: OVCAR-8, 48 h; method in brief: as §3
MDA-MB-231 = test: Anticancer activity against human MDA-MB-231 cells after 48 hrs by sulforhodamine B assay; assay type: functional; conditions: MDA-MB-231, 48 h; method in brief: as §3
[9] = Anticancer activity against human SF295 cells after 48 hrs by sulforhodamine B assay; assay type: functional; conditions: SF-295, 48 h; method in brief: as §3
UO-31 = test: Anticancer activity against human UO31 cells after 48 hrs by sulforhodamine B assay; assay type: functional; conditions: UO-31, 48 h; method in brief: as §4
OVCAR-3 = test: Anticancer activity against human OVCAR3 cells after 48 hrs by sulforhodamine B assay; assay type: functional; conditions: OVCAR-3, 48 h; method in brief: as §3
Malme-3M = test: Anticancer activity against human MALME-3M cells after 48 hrs by sulforhodamine B assay; assay type: functional; method in brief: as §3
[10] = Anticancer activity against human HCC2998 cells after 48 hrs by sulforhodamine B assay; assay type: functional; conditions: HCC 2998, 48 h; method in brief: as §3
HOP-62 = test: Anticancer activity against human HOP62 cells after 48 hrs by sulforhodamine B assay; assay type: functional; conditions: HOP-62, 48 h; method in brief: as §3
NCI-H460 = test: Anticancer activity against human NCI-H460 cells after 48 hrs by sulforhodamine B assay; assay type: functional; conditions: NCI-H460, 48 h; method in brief: as §3
[11] = Anticancer activity against human RXF393 cells after 48 hrs by sulforhodamine B assay; assay type: functional; conditions: RXF 393, 48 h; method in brief: as §3
MDA-MB-435 = test: Anticancer activity against human MDA-MB-435 cells after 48 hrs by sulforhodamine B assay; assay type: functional; conditions: MDA-MB-435, 48 h; method in brief: as §3
HT-29 = test: Anticancer activity against human HT-29 cells after 48 hrs by sulforhodamine B assay; assay type: functional; conditions: HT-29, 48 h; method in brief: as §3
[12] = Anticancer activity against human COLO205 cells after 48 hrs by sulforhodamine B assay; assay type: functional; conditions: COLO 205, 48 h; method in brief: as §3
SW-620 = test: Anticancer activity against human SW620 cells after 48 hrs by sulforhodamine B assay; assay type: functional; conditions: SW-620, 48 h; method in brief: as §4
HCT-116 = test: Anticancer activity against human HCT116 cells after 48 hrs by sulforhodamine B assay; assay type: functional; conditions: HCT-116, 48 h; method in brief: as §3
OVCAR-5 = test: Anticancer activity against human OVCAR5 cells after 48 hrs by sulforhodamine B assay; assay type: functional; conditions: OVCAR-5, 48 h; method in brief: as §3
SR = test: Anticancer activity against human SR cells after 48 hrs by sulforhodamine B assay; assay type: functional; method in brief: as §4

In the case of `Cc1c(C=C2C(=O)NC(=O)NC2=O)c2ccccc2n1Cc1ccccc1`, the Activity (OCI-AML-3) is reported as “inactive”.
In the case of `COC(=O)c1ccc(Cn2c(C)c(C=C3C(=O)NC(=S)NC3=O)c3ccccc32)cc1`, the GI50 (SK-OV-3) is reported as 450 nM, the GI50 (IGROV-1) is reported as 510 nM and the GI50 (A498) is reported as 190 nM. The GI50 [1] was 350 nM, the GI50 [2] was 250 nM and the GI50 (CAKI-1) was 500 nM. It also gave a GI50 (ACHN) of 510 nM, a GI50 (M14) of 330 nM and a GI50 [3] of 350 nM. It also gave a GI50 (TK-10) of 310 nM, a GI50 (T47D) of 1860 nM and a GI50 [4] of 310 nM. The GI50 (SK-MEL-5) was 1130 nM, the GI50 (SN12C) was 410 nM and the GI50 [5] was 220 nM. The GI50 (OVCAR-4) was 460 nM, the GI50 (U-251) was 320 nM and the GI50 (SNB-19) was 1050 nM. For the same molecule, the GI50 (MCF7) was 400 nM, the GI50 (SNB-75) was 460 nM and the GI50 (MDA-MB-468) was 340 nM. The GI50 (NCI-H226) was 410 nM, the GI50 (SF-268) was 420 nM and the GI50 [6] was 320 nM. It also gave a GI50 (NCI-H322M) of 530 nM, a GI50 (NCI-H522) of 250 nM and a GI50 (DU-145) of 340 nM. It also gave a GI50 (CCRF-CEM) of 340 nM, a GI50 (SK-MEL-2) of 1120 nM and a GI50 (SK-MEL-28) of 1050 nM. It also gave a GI50 (A549) of 1360 nM, a GI50 (K562) of 270 nM and a GI50 (UACC-257) of 800 nM. The GI50 [7] was 220 nM, the GI50 (786-0) was 320 nM and the AC50 [8] was 1.75 µM. The Activity (OCI-AML-3) was “Dose-dependent effect”, the GI50 (KM12) was 310 nM and the GI50 (BT-549) was 310 nM. The GI50 (HCT-15) was 330 nM, the GI50 (HL-60(TB)) was 220 nM and the GI50 (OVCAR-8) was 320 nM. The GI50 (MDA-MB-231) was 380 nM, the GI50 [9] was 350 nM and the GI50 (UO-31) was 410 nM. The GI50 (OVCAR-3) was 300 nM, the GI50 (Malme-3M) was 1480 nM and the GI50 [10] was 400 nM. It also gave a GI50 (HOP-62) of 390 nM, a GI50 (NCI-H460) of 330 nM and a GI50 [11] of 300 nM. The GI50 (MDA-MB-435) was 220 nM, the GI50 (HT-29) was 310 nM and the GI50 [12] was 200 nM. For the same molecule, the GI50 (SW-620) was 400 nM, the GI50 (HCT-116) was 260 nM and the GI50 (OVCAR-5) was 420 nM. For the same molecule, the GI50 (SR) was 320 nM.
With `N#Cc1ccc(Cn2cc(C=C3C(=O)NC(=O)NC3=O)c3ccccc32)cc1` the AC50 [8] was > 20 µM.
With `Cc1c(C=C2C(=O)NC(=S)NC2=O)c2ccccc2n1Cc1ccc(Br)cc1` the AC50 [8] was 3.3 µM and the Activity (OCI-AML-3) was “Dose-dependent effect”.
